According to ChEMBL document CHEMBL4732053, “Design, synthesis and structure-activity relationship study of novel urea compounds as FGFR1 inhibitors to treat metastatic triple-negative breast cancer” (Eur J Med Chem, 2021):
pIC50, pKi: −log10 of the molar value. Activity calls are given as the source filed them. No cut-off for these calls is given here.

Legend:
MDA-MB-231 [1] = experiment: Cytotoxicity against human MDA-MB-231 cells assessed as reduction in cell viability incubated for 48 hrs by MTT assay; format: functional, cell-based; details: MDA-MB-231, 48 h
Method in brief: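 MTT assay in MDA-MB-231 cells grown in DMEM with 10% heat-inactivated FBS at 37 °C and 5% CO2. Cells were seeded at 8000 per well, left 24 h, then exposed for 48 h to 0–25 μM in DMEM with 2% FBS (final DMSO 0.1%). MTT (0.5 mg/mL) was added for 2 h, formazan was dissolved in DMSO and read at 570 nm. Runs were in triplicate and IC50 was derived from the curves.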

[2] = molecular target: DAT (sodium-dependent dopamine transporter) (Homo sapiens, UniProt Q01959); experiment: Inhibition of DAT (unknown origin) at 10 uM relative to control
Sequence of DAT (sodium-dependent dopamine transporter) (Q01959 whole entry): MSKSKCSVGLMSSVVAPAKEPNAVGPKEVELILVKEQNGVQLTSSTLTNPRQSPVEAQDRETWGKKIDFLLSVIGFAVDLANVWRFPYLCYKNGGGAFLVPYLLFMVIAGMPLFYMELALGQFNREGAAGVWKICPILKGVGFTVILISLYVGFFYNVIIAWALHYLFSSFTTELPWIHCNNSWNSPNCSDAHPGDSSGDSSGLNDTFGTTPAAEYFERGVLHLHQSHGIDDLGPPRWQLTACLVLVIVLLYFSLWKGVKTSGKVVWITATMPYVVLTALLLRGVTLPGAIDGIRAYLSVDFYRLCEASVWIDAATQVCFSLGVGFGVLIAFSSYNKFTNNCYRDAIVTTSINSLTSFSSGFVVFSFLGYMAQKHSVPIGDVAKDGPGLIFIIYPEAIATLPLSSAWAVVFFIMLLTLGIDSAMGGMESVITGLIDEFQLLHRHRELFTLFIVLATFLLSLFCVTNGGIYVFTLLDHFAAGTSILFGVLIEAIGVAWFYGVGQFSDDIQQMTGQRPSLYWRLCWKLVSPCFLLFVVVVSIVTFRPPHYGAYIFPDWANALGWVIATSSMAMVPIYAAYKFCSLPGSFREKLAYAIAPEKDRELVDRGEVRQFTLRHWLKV
Method in brief: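 Primary radioligand-binding screen by the NIMH Psychoactive Drug Screening Program. Each compound was tested at a final concentration of 10 μM in triplicate or quadruplicate, and % inhibition was recorded. Data are mean ± SEM of four independent experiments. Compounds reaching at least 50% antagonist activity went on to secondary dose-response assays.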

[3] = molecular target: Sodium-dependent dopamine transporter (Homo sapiens, UniProt Q01959); experiment: Inhibition of DAT (unknown origin)
Sequence of Sodium-dependent dopamine transporter (Q01959 whole entry): as above

[4] = Metabolic stability in Sprague-Dawley rat liver microsomes assessed as parent compound remaining in presence of NADPH measured up to 60 mins by LC-MS/MS analysis; format: ADME, Microsome; details: 1 h
Method in brief: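 Pooled male Sprague-Dawley rat liver microsomes (6.2% mixture in potassium phosphate buffer) were used with an NADPH regenerating system. Compound, diluted to 5 μM before mixing, was prewarmed 10 min at 37 °C, then incubated with microsomes at 37 °C with shaking. Samples taken at 0, 5, 15, 30 and 60 min were quenched in ice-cold acetonitrile and centrifuged. Analysis was by LC-MS/MS, giving % remaining versus T0 from peak area ratios. Three independent experiments in triplicate.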

MDA-MB-231 [5] = experiment: Induction of apoptosis in human MDA-MB-231 cells assessed as caspase-3 cleavage; format: functional, cell-based
Method in brief: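 MDA-MB-231 cells treated 48 h, lysed on ice in RIPA buffer with protease and phosphatase inhibitors, then centrifuged. Equal protein loads were run on SDS-PAGE and transferred to PVDF. Blots were probed for cleaved caspase-3 and total caspase-3 (1:1000), with β-tubulin (1:2000) as loading control. Detection used HRP chemiluminescence with goat anti-rabbit secondary, and bands were quantified by densitometry.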

MDA-MB-231 [6] = experiment: Induction of apoptosis in human MDA-MB-231 cells incubated for 48 hrs; format: functional, cell-based
MDA-MB-231 [7] = experiment: Effect on cell cycle in human MDA-MB-231 cells at 0 to 5 uM; format: functional, cell-based; details: dose 0-5 µM
MDA-MB-231 [8] = experiment: Induction of apoptosis in human MDA-MB-231 cells at 1 uM incubated for 48 hrs; format: functional, cell-based
[9] = molecular target: Fibroblast growth factor receptor 1 (Homo sapiens) (UniProt P11362); experiment: Inhibition of FGFR1 phosphorylation in human […] cells at 3 to 6 uM incubated for 48 hrs in presence of bFGF by immunoblotting analysis; format: cell-based; details: MDA-MB-231, dose 3-6 µM
Sequence of Fibroblast growth factor receptor 1 (Homo sapiens) (P11362 22-822 limits assumed): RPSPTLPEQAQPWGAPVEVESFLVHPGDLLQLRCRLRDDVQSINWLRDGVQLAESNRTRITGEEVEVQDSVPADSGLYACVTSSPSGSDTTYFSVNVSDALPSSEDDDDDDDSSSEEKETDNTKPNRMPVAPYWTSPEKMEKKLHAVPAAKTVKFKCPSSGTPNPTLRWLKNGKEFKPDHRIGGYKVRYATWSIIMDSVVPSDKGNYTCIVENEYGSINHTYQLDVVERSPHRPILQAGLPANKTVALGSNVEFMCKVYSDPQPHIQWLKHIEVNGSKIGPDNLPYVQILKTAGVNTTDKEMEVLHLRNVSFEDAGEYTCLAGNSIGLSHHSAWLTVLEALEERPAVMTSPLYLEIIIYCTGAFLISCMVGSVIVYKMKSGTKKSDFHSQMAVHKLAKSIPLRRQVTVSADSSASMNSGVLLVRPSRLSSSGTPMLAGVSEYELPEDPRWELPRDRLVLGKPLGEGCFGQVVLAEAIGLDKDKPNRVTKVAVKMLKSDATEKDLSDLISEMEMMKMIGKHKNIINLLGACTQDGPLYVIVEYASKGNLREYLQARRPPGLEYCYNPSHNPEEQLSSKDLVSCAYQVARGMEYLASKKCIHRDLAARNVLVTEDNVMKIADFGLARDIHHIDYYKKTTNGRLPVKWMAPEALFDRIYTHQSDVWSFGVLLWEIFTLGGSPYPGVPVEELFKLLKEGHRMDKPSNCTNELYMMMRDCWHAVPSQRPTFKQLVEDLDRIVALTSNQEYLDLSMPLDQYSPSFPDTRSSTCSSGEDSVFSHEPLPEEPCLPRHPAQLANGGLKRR
Method in brief: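 MDA-MB-231 cells treated 48 h with or without bFGF, lysed in RIPA buffer with protease and phosphatase inhibitors. Equal protein loads were run on SDS-PAGE and transferred to PVDF. Blots were probed with anti-pFGFR1 (1:1000), using β-tubulin (1:2000) as loading control. Bands were detected by HRP chemiluminescence and quantified by densitometry; n = 3.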

MDA-MB-231 [10] = experiment: Induction of apoptosis in human MDA-MB-231 cells assessed as fold increase in apoptotic index at 5 uM relative to control; format: functional

inhibition at 10 µM [2] [%]	Structure (SMILES)	pIC50 (MDA-MB-231 [1])	also measured
	O=C(NCCCCN(c1ccc(F)cc1)c1ccc(F)cc1)Nc1ccc(Br)cc1I	< 4.70	
	O=C(NCCCCC(c1ccc(F)cc1)c1ccc(F)cc1)Nc1cccc([N+](=O)[O-])c1	5.42	
38	Cc1ccc(C(CCCCNC(=O)Nc2ccc(Cl)c(C(F)(F)F)c2)c2ccc(C)cc2)cc1	5.60	
	O=C(Nc1ccc(Cl)c(C(F)(F)F)c1)N1CCC(=C(c2ccc(F)cc2)c2ccc(F)cc2)CC1	5.25	
76	CC(=O)Nc1cc(NC(=O)NCCCCC(c2ccc(F)cc2)c2ccc(F)cc2)ccc1Cl	5.04	pKi [3]: 6.22
	O=C(NCCCCCc1ccc(F)cc1)Nc1ccc(Cl)c(C(F)(F)F)c1	5.26	
	Fc1ccc(C(CCCCOC2COC(c3ccccc3)OC2)c2ccc(F)cc2)cc1 (configuration not stated)	< 4.70	
	O=C(NCCCCC(c1ccc(F)cc1)c1ccc(F)cc1)Nc1ccc(C(F)(F)F)cc1	5.56	
	Nc1ccc(C(CCCCNC(=O)Nc2ccc(Cl)c(C(F)(F)F)c2)c2ccc(N)cc2)cc1	4.91	
68	O=C(NCCCCN(c1ccc(F)cc1)c1ccc(F)cc1)Nc1ccc(Cl)cc1	< 4.70	pKi [3]: 6.39
52	O=C(Nc1ccc(Cl)c(C(F)(F)F)c1)N1CCC(C(c2ccc(F)cc2)c2ccc(F)cc2)CC1	4.94	pKi [3]: 5.80
	Nc1ccc(NC(=O)NCCCCC(c2ccc(F)cc2)c2ccc(F)cc2)cc1	< 4.70	
	Cc1ccc(NC(=O)NCCCCC(c2ccc(F)cc2)c2ccc(F)cc2)cc1	< 4.70	
90	O=C(NCCCCC(c1ccc(F)cc1)c1ccc(F)cc1)Nc1ccc(Cl)c(C(F)(F)F)c1	5.50	pKi [3]: 8.19; Stabilty [4]: Stable
	O=C(NCCCCC(c1ccc(F)cc1)c1ccc(F)cc1)Nc1cccc(C(F)(F)F)c1	5.47	
	O=C(NCCCCC(c1ccccc1)c1ccccc1)Nc1ccc(Cl)c(C(F)(F)F)c1	5.24	
58	Cc1cc(Cl)ccc1NC(=O)NCCCCC(c1ccc(F)cc1)c1ccc(F)cc1	< 4.70	pKi [3]: 6.93
85	O=C(NCCCCN(c1ccc(F)cc1)c1ccc(F)cc1)Nc1ccc(Cl)c(C(F)(F)F)c1	5.30	pKi [3]: 7.37
	O=C(NCCCCN(c1ccc(F)cc1)c1ccc(F)cc1)Nc1ccc(I)cc1	< 4.70	
77	O=C(NCCCCCC(c1ccc(F)cc1)c1ccc(F)cc1)Nc1ccc(Cl)c(C(F)(F)F)c1	5.59	pKi [3]: 6.40
	CC(=O)Nc1ccc(NC(=O)NCCCCC(c2ccc(F)cc2)c2ccc(F)cc2)cc1	< 4.70	
	Fc1ccc(C(CCCCNC(=S)Nc2ccc(Cl)c(C(F)(F)F)c2)c2ccc(F)cc2)cc1	5.44	
75	COc1ccc(C(CCCCNC(=O)Nc2ccc(Cl)c(C(F)(F)F)c2)c2ccc(OC)cc2)cc1	5.48	pKi [3]: 7.40
	O=C(NCCCCC(c1ccc(F)cc1)c1ccc(F)cc1)Nc1ccc([N+](=O)[O-])c(C(F)(F)F)c1	5.34	Activity (MDA-MB-231 [5]): Active; Activity (MDA-MB-231 [6]): Dose-dependent effect; Activity (MDA-MB-231 [7]): inactive; Activity (MDA-MB-231 [8]): Active; Stabilty [4]: Stable; inhibition [9]: Active; fold change (FC) (MDA-MB-231 [10]): 10.6
	O=C(NCCCCC(c1ccc(F)cc1)c1ccc(F)cc1)Nc1ccc([N+](=O)[O-])c(Cl)c1	5.46	
	O=C(NCCCCC(c1ccc(F)cc1)c1ccc(F)cc1)Nc1ccc(Cl)c([N+](=O)[O-])c1	5.39	
	OC1(c2ccc(Cl)c(C(F)(F)F)c2)CCN(CCCC(c2ccc(F)cc2)c2ccc(F)cc2)CC1 [PENFLURIDOL]	5.64	

inhibition at 10 µM [2] [%]	Structure (SMILES)	pIC50 (MDA-MB-231 [1])	also measured
	Fc1ccc(C(CCCCOCc2ccc(Oc3ccc(Cl)cc3)cc2)c2ccc(F)cc2)cc1	< 4.70	
64	COc1ccc(C(CCCCNC(=O)Nc2ccc(Cl)c([N+](=O)[O-])c2)c2ccc(OC)cc2)cc1	5.40	pKi [3]: 6.84
33	O=C(CCCCC(c1ccc(F)cc1)c1ccc(F)cc1)Nc1ccc(Cl)c(C(F)(F)F)c1	4.94	
79	Cc1ccc(NC(=O)NCCCCC(c2ccc(F)cc2)c2ccc(F)cc2)cc1C	< 4.70	pKi [3]: 7.10
24	O=C(Nc1ccc(Cl)c(C(F)(F)F)c1)N1CCC(CC(c2ccc(F)cc2)c2ccc(F)cc2)CC1	5.32	
	O=C(NCCCCC(c1ccc(F)cc1)c1ccc(F)cc1)Nc1ccc(C(=O)O)c(C(F)(F)F)c1	< 4.70	
86	O=C(NCCCC(c1ccc(F)cc1)c1ccc(F)cc1)Nc1ccc(Cl)c(C(F)(F)F)c1	5.46	pKi [3]: 6.85
	O=C(NCCCCC(c1ccc(F)cc1)c1ccc(F)cc1)Nc1cccc(Cl)c1	5.29	
24	O=C(NCCCCC(c1ccc(F)cc1)c1ccc(F)cc1)Nc1ccc(I)cc1	4.93	
20	O=C(NCCCCC(c1ccc(F)cc1)c1ccc(F)cc1)Nc1ccc(Cl)cc1C(F)(F)F	< 4.70	
	O=C(OCCCC(c1ccc(F)cc1)c1ccc(F)cc1)c1cc(Cl)c(OCc2ccccc2)c(Cl)c1	< 4.70	
59	Cc1ccc(C(CCCCNC(=O)Nc2ccc(Cl)cc2)c2ccc(C)cc2)cc1	4.75	pKi [3]: 6.27
73	CN(CCCCC(c1ccc(F)cc1)c1ccc(F)cc1)C(=O)Nc1ccc(Cl)c(C(F)(F)F)c1	5.22	pKi [3]: 6.00
	O=C(NCCCCC(c1ccc(OC(F)(F)F)cc1)c1ccc(OC(F)(F)F)cc1)Nc1ccc(Cl)c(C(F)(F)F)c1	5.77	
	Cc1cccc(NC(=O)NCCCCC(c2ccc(F)cc2)c2ccc(F)cc2)c1	< 4.70	
	Cc1ccc(NC(=O)NCCCCN(c2ccc(F)cc2)c2ccc(F)cc2)cc1C	< 4.70	
	Fc1ccc(C(CCCCN(c2ccc(F)cc2)c2ccc(F)cc2)c2ccc(F)cc2)cc1	< 4.70	
	O=S(=O)(c1ccc(Cl)c(C(F)(F)F)c1)N1CCN(CCCCC(c2ccc(F)cc2)c2ccc(F)cc2)CC1	< 4.70	
	COC(=O)c1ccc(NC(=O)NCCCCC(c2ccc(F)cc2)c2ccc(F)cc2)cc1C(F)(F)F	5.35	
	O=C(NCCCCC(c1ccc(F)cc1)c1ccc(F)cc1)Nc1ccc([N+](=O)[O-])cc1	5.19	
	O=C(NCCCCC(c1ccc(F)cc1)c1ccc(F)cc1)Nc1ccc(Br)cc1I	< 4.70	
	CC(=O)Nc1ccc(C(CCCCNC(=O)Nc2ccc(Cl)c(C(F)(F)F)c2)c2ccc(NC(C)=O)cc2)cc1	< 4.70	
	O=C(NCCCCC(c1ccc([N+](=O)[O-])cc1)c1ccc([N+](=O)[O-])cc1)Nc1ccc(Cl)c(C(F)(F)F)c1	5.91	
49	O=C(Nc1ccc(Cl)c(C(F)(F)F)c1)OCCCCC(c1ccc(F)cc1)c1ccc(F)cc1	5.34	
26	CN(CCCCC(c1ccc(F)cc1)c1ccc(F)cc1)C(=O)N(C)c1ccc(Cl)c(C(F)(F)F)c1	< 4.70	
	Nc1cc(NC(=O)NCCCCC(c2ccc(F)cc2)c2ccc(F)cc2)ccc1Cl	5.03	
51	O=C(NCCCCC(c1ccc(F)cc1)c1ccc(F)cc1)c1ccc(Cl)c(C(F)(F)F)c1	4.93	pKi [3]: 6.22
